# Reference: ChEMBL document CHEMBL3351820, “Development of novel membrane active lipidated peptidomimetics active against drug resistant clinical isolates” (Bioorg Med Chem, 2014)
# Active and inactive are the calls of the source. No cut-off for these calls is given here. Where a SMILES comes first, the peptide text is derived from it. [ ]: non-standard residue; d: D form. The star is where a group is joined. Stearoyl = CCCCCCCCCCCCCCCCCC(=O)*; Myristoyl = CCCCCCCCCCCCCC(=O)*; 3Abz = Nc1cccc(C(=O)O)c1; Orn = NCCC[CH](N)C(=O)O
# Experiments:
# [1] = system: Staphylococcus aureus; experiment: Bactericidal activity against Staphylococcus aureus MTCC 3160 at 4 to 8 times MIC by time-kill assay; format: functional, organism-based
# Summary of the method: (§1)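 Time-kill: mid-log cells (2×10^5 CFU/mL) in MHB, untreated or exposed at 1, 2, 4 and 8×MIC at 37 °C. Aliquots taken at 0, 15, 30, 60, 120 and 240 min, serially 10-fold diluted, plated on Mueller-Hinton agar for 18 h at 37 °C. Log CFU/mL plotted against time versus untreated control; two independent experiments in triplicate.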
# [2] = system: Staphylococcus aureus; experiment: Bactericidal activity against Staphylococcus aureus MTCC 3160 assessed as log reduction in bacterial growth at 4 to 8 times MIC up to 30 mins by time-kill assay relative to control; format: functional; summary of the method: as §1
# [3] = Therapeutic index, ratio of HC50 for human RBCs to MIC for Staphylococcus aureus MTCC 3160; conditions: red blood cells (RBCs), read-out: TI
# [4] = system: Escherichia coli; experiment: Membrane disruption effect in Escherichia coli MTCC 0723 assessed as surface blebs and aggregation at 4 times MIC by scanning electron microscopy; format: functional, organism-based
# Summary of the method: (§2)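 SEM: E. coli and S. aureus at 1×10^6 CFU/mL in 10 mM PBS pH 7.4 with 100 mM NaCl, exposed at 4×MIC at 37 °C. […] After 30 min, cells fixed in 4% glutaraldehyde/0.2 M cacodylate for 3 h at 4 °C, ethanol-dehydrated, HMDS-dried, gold-coated (~20 nm).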
# [5] = system: Staphylococcus aureus; experiment: Antibacterial activity against methicillin-resistant Staphylococcus aureus PGI/ DML03149 clinical isolate after 16 days by serial passage resistance development assay; format: functional, organism-based
# Summary of the method: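 MRSA clinical isolate serially passaged for 16 days. Each day MICs were set up in microtiter wells over doubling-dilution concentrations, 18 h incubation. Cells from triplicate wells at the concentration still permitting visible growth were diluted to about 2×10^5 CFU/mL to seed the next exposure. MIC was tracked across passages.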
# [6] = system: Pseudomonas aeruginosa; experiment: Antibacterial activity against Pseudomonas aeruginosa MTCC 2295 after 18 hrs by micro dilution broth assay; format: functional; conditions: MTCC 2295, 18 h
# Summary of the method: (§3)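 Broth microdilution (modified CLSI): mid-log inoculum at 10^5 CFU/mL in Mueller-Hinton broth; serial 2-fold dilutions of sample in 0.001% acetic acid with 0.2% BSA added. Incubated overnight at 37 °C with agitation; A600 read at 18 h. Drug-free culture and uninoculated broth as controls; triplicate.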
# [7] = system: Escherichia coli; experiment: Antibacterial activity against imipenem-resistant Escherichia coli PGI/ DML02292 clinical isolate after 18 hrs by micro dilution broth assay; format: functional; conditions: PGI/ DML02292, 18 h
# [8] = Membrane permeabilization activity assessed as release of calcein from PC/PE/PI/ergosterol liposomes at 4 ug/ml after 5 mins by spectrofluorimetry; format: ADME
# Summary of the method: (§4)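 Calcein-loaded LUVs, PE/PG (bacterial mimic) or PC/PE/PI/ergosterol (fungal mimic), exposed to 1-20 μg/mL for 5 min before fluorescence reading. Triton X-100 in Tris-HCl/NaCl/EDTA buffer sets 100% leakage; % leakage = 100(F−F0)/(Ft−F0). Run in triplicate, two independent experiments, mean ± SD.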
# [9] = system: Escherichia coli; experiment: Antibacterial activity against Escherichia coli MTCC 0723 after 18 hrs by micro dilution broth assay; format: functional; conditions: MTCC 0723, 18 h; summary of the method: as §3
# [10] = system: Aspergillus fumigatus; experiment: Antifungal activity against fluconazole-resistant Aspergillus fumigatus IGMC/LM1/0336 after 24 hrs by M27-A method; format: functional; conditions: IGMC/LM1/0336, 24 h
# Summary of the method: (§5)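 Fungi at 2.5×10^3 cfu/mL in RPMI 1640 (L-glutamine, no glucose or NaHCO3, pH 7.0 with 0.165 M MOPS). Mixed 1:1 with serial 2-fold dilutions in water, incubated at 37 °C with shaking, 24 h for A. fumigatus and 48–72 h for C. albicans. Growth read by absorbance at 600 nm. MIC taken as the lowest concentration with no growth.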
# [11] = system: Aspergillus fumigatus; experiment: Antifungal activity against Aspergillus fumigatus ATCC 42203 after 24 hrs by M27-A method; format: functional; conditions: ATCC 42203, 24 h
# Summary of the method: (§6)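 Fungi at 2.5×10^3 cfu/mL in RPMI 1640 (L-glutamine, no glucose or NaHCO3, buffered pH 7.0 with 0.165 M MOPS), mixed 1:1 with serial 2-fold aqueous dilutions. Incubated at 37 °C with shaking, 24 h for Aspergillus, 48-72 h for Candida and Cryptococcus; A600 read. MIC taken as lowest concentration with no growth.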
# [12] = system: Candida albicans; experiment: Antifungal activity against fluconazole-resistant Candida albicans PGI/ DML0109 clinical isolate after 48 to 72 hrs by M27-A method; format: functional; summary of the method: as §5
# [13] = system: Cryptococcus neoformans; experiment: Antifungal activity against Cryptococcus neoformans ATCC 2344 after 48 to 72 hrs by M27-A method; format: functional; summary of the method: as §6
# [14] = system: Candida albicans; experiment: Antifungal activity against Candida albicans ATCC 24433 after 48 to 72 hrs by M27-A method; format: functional; summary of the method: as §6
# [15] = system: Plasma; experiment: Stability in human plasma after 24 hrs by analytical RP-HPLC; format: ADME, cell-free
# Summary of the method: (§7)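 Heparinized fresh human plasma (1 mL) plus 50 μL of a […] aqueous stock, incubated at 37 °C. At intervals, 100 μL aliquots precipitated with 200 μL 95% ethanol, held 15 min at 4 °C, spun at 18,000 g for 2 min. Supernatant analysed by C18 RP-HPLC.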
# [16] = Membrane permeabilization activity assessed as release of calcein from PE/PG liposomes at 4 ug/ml after 5 mins by spectrofluorimetry; format: ADME; summary of the method: as §4
# [17] = system: Staphylococcus aureus; experiment: Growth inhibition of Staphylococcus aureus MTCC 3160 at 2 times MIC by time-kill assay; format: functional, organism-based; summary of the method: as §1
# [18] = system: Aspergillus niger; experiment: Antifungal activity against Aspergillus niger ATCC 64028 after 24 hrs by M27-A method; format: functional; conditions: ATCC 64028, 24 h; summary of the method: as §6
# [19] = system: Staphylococcus aureus; experiment: Membrane disruption effect in Staphylococcus aureus MTCC 3160 assessed as surface blebs and aggregation at 4 times MIC by scanning electron microscopy; format: functional, organism-based; summary of the method: as §2
# [20] = Membrane permeabilization activity assessed as release of calcein from PE/PG liposomes at 20 ug/ml after 5 mins by spectrofluorimetry; format: ADME; summary of the method: as §4
# [21] = Therapeutic index, ratio of HC50 for human RBCs to MIC for Escherichia coli MTCC 0723; conditions: red blood cells (RBCs), read-out: TI
# [22] = system: Escherichia coli; experiment: Bactericidal activity against Escherichia coli MTCC 0723 assessed as log reduction in bacterial growth at 4 to 8 times MIC up to 30 mins by time-kill assay relative to control; format: functional; summary of the method: as §1
# [23] = system: Escherichia coli; experiment: Growth inhibition of Escherichia coli MTCC 0723 at 2 times MIC by time-kill assay; format: functional, organism-based; summary of the method: as §1
# [24] = system: Escherichia coli; experiment: Bactericidal activity against Escherichia coli MTCC 0723 at 4 to 8 times MIC by time-kill assay; format: functional, organism-based; summary of the method: as §1
# [25] = system: Staphylococcus aureus; experiment: Antibacterial activity against methicillin-resistant Staphylococcus aureus PGI/ DML03149 clinical isolate after 18 hrs by micro dilution broth assay; format: functional; conditions: PGI/ DML03149, 18 h
# [26] = Proteolytic stability assessed as alpha-chymotrypsin (unknown origin)-mediated degradation after 4 days by analytical RP-HPLC; format: ADME, Homo sapiens; conditions: 96 h
# Summary of the method: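 Peptide (1 mg/mL sample solution) and enzyme solution (1 mg per 50 mL) in 0.1 M NH4HCO3 pH 8.2, combined with buffer and incubated at 37 °C. Aliquots taken over time, quenched with 10% formic acid. Remaining peptide quantified by C18 RP-HPLC with a water/acetonitrile gradient (0.05% TFA); enzyme-free control run alongside.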
# [27] = Hemolytic activity in human RBCs; format: ADME, cell-based, Erythrocyte; conditions: red blood cells (RBCs)
# Summary of the method: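 Washed fresh human erythrocytes, 4% (v/v) in PBS (35 mM phosphate, 150 mM NaCl, pH 7.2), mixed 1:1 with 2-fold dilutions in PBS. Incubated 1 h at 37 °C without agitation, then centrifuged at 1000 g for 5 min. Supernatant hemoglobin read at 440 nm; % hemolysis = 100(A−A0)/(At−A0).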
# [28] = system: Staphylococcus aureus; experiment: Antibacterial activity against Staphylococcus aureus MTCC 3160 after 18 hrs by micro dilution broth assay; format: functional; conditions: MTCC 3160, 18 h; summary of the method: as §3
# [29] = system: Bacillus subtilis; experiment: Antibacterial activity against Bacillus subtilis MTCC 2763 after 18 hrs by micro dilution broth assay; format: functional; conditions: MTCC 2763, 18 h; summary of the method: as §3
# [30] = Membrane permeabilization activity assessed as release of calcein from PC/PE/PI/ergosterol liposomes at 20 ug/ml after 5 mins by spectrofluorimetry; format: ADME; summary of the method: as §4
# [31] = Stability in human plasma after 4 days by analytical RP-HPLC; format: ADME, cell-free; conditions: read-out: Stability; summary of the method: as §7
# [32] = system: Escherichia coli; experiment: Binding affinity to Escherichia coli plasmid DNA at 12 ug/ml after 1 hr by gel retardation assay
# Summary of the method: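 Gel retardation: 100 ng plasmid DNA from E. coli PGI/DML02292 mixed with varying peptide amounts in binding buffer (10 mM Tris-HCl pH 8.0, 5% glycerol, 1 mM EDTA, 1 mM DTT, 20 mM KCl, 50 μg/mL BSA). Held 1 h at room temperature, then run on 1% agarose in 0.5× TBE. Polymyxin B as standard.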
# [33] = system: Aspergillus fumigatus; experiment: Membrane disruption effect in Aspergillus fumigatus ATCC 42203 assessed as surface blebs and aggregation at 4 times MIC by scanning electron microscopy; format: functional, organism-based
Structure (SMILES),selectivity ratio [3],MIC [6] [µg/mL],MIC [7] [µg/mL],Activity [8] [%],MIC [9] [µg/mL],MIC [10] [µg/mL],MIC [11] [µg/mL],MIC [12] [µg/mL],MIC [13] [µg/mL],MIC [14] [µg/mL],Activity [16] [%],MIC [18] [µg/mL],Activity [20] [%],selectivity ratio [21],MIC [25] [µg/mL],HC50 [27] [µg/mL],MIC [28] [µg/mL],MIC [29] [µg/mL],Activity [30] [%],other results
CCCCCCCCCCCCCC(=O)Nc1cccc(C(=O)NC(CCCN)C(=O)NC(CCCN)C(=O)NC(CCCN)C(=O)NC(CCCN)C(N)=O)c1 (configuration not stated) ({Myristoyl-3Abz}-[Orn][Orn][Orn][Orn]-NH2; configuration not given here),333,2,3.1,29,1.25,4,2.25,4,6.25,3.1,58,3,93,400,2,500,1.5,10,77,Activity [1]: Active; FC [2]: 5; Activity [4]: Active; Activity [5]: Active; Stability [15]: Stable; growth inhibition (GI) [17]: Active; Activity [19]: Active; FC [22]: 5; growth inhibition (GI) [23]: Active; Activity [24]: Active; Stability [26]: Stable; remaining at 96 h [31]: 76%; Activity [32]: inactive
CCCCCCCCCCCCCCCCCC(=O)Nc1cccc(C(=O)NC(CCCN)C(=O)NC(CCCN)C(=O)NC(CCCN)C(=O)NC(CCCN)C(N)=O)c1 (configuration not stated) ({Stearoyl-3Abz}-[Orn][Orn][Orn][Orn]-NH2; configuration not given here),20,6.25,5,57,3.5,2,1.5,2,5.5,1.5,44,1.5,84,57.1,10.5,200,10,12.5,89,Activity [33]: Active
